Assay results published in ChEMBL document CHEMBL4513216, “Probing the Open Global Health Chemical Diversity Library for Multistage-Active Starting Points for Next-Generation Antimalarials” (ACS Infect Dis, 2020).

Assay: Toxicity liver stage against HepG2, at 10uM
Format: cell-based
Design: test concentration 10 uM, cell line HepG2-A16-CD81EGFP
Conditions: human, HepG2-A16-CD81EGFP cells; read-out: INHIBITION
How it was run: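 Uninfected HepG2-A16-CD81EGFP cells, 3 × 10^3 per well, 1536-well, plated on prespotted compound at 10 μM final, parasite-free screening media added to match infected plates; puromycin 10 μM positive, DMSO 0.5% negative; run in parallel with 48 h PbLuc assay at 37 °C, 5% CO2; viability by CellTiter-Glo luminescence, normalized to controls.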

Structure (SMILES) | cytotoxicity at 10 µM [%]
O=C1CCCc2cc(-c3csc(CCN4CCOC4=O)n3)ccc2N1 | 0.196
Cc1ccc(C(CC(=O)O)NC(=O)CCc2cccs2)cc1 (centres undefined) | -4.32
CCNC(=O)N1CC[C@H]2CC(=O)N(CC(N)=O)CC[C@H]2C1 | 10
COCC(=O)Nc1ccc(-c2noc([C@@H]3CCCN3CC(C)C)n2)cn1 | 5.82
COCCCNC(=O)Nc1ncc(-c2cccc(OC)c2)n1CCOC | 18.6
CCNCCC(Cc1ccccc1)c1ccco1 (centres undefined) | 5.31
O=C(NCc1ccccc1)NCC1CCN(Cc2ccsc2)CC1 | -14.1
CCc1ccc(S(=O)(=O)NCCOc2ccc3nnc(C)n3n2)s1 | -6.98
Cc1nnc(C2CCN(C(=O)c3cnc4ccccc4n3)CC2)s1 | 7.1
CCc1ccc(C(=O)N2CCCC3(CCCC(=O)N3C)C2)cc1 (centres undefined) | -5.72
Cc1noc(C2CCC3(CCN(C(=O)c4ccncn4)CC3)O2)n1 (centres undefined) | 5.76
CCOCC1CN(C(=O)c2cccc(C)n2)Cc2cnn(C)c21 (centres undefined) | 2.98
O=C(c1cc(-n2cnnn2)ccc1Cl)N1CCOCC1 | 6.22
COCCCNC(=O)c1c(-n2cnnn2)sc2c1CCC2 | 11.4
COc1ccc(-c2ccnc3nc(N4CCCCC4)[nH]c(=O)c23)cc1 | 5.31
O=C(NCCn1ccc(-c2ccccn2)n1)c1ccncc1 | -20.7
CCN(CC)CCNC(=O)c1cc(OC)c2ccoc2c1 | -0.971
CCC1c2cccn2CCN1S(=O)(=O)N1CCOCC1 (centres undefined) | 7.25
NC(=O)C1(CCCc2ccccn2)CCCN(CCO)C1 (centres undefined) | 3.38
CC(=O)NCC(=O)N1C[C@@H]2CC[C@H](Oc3ccccc3Cl)[C@@H]2C1 | 9.16
O=C(Cc1ccsc1)N1CCC(O)(CN2CCc3ccccc3C2)C1 (centres undefined) | -7.27
CC(=O)N1C[C@@H](c2ccsc2)[C@@H]2CN(CC3CCCCC3)CC[C@@H]21 | -7.99

Structure (SMILES) | cytotoxicity at 10 µM [%]
c1cnc(N2CCC(OCC3CCCCO3)CC2)nc1 (centres undefined) | -11.4
NC(=O)N1CCCN(CCCSCc2ccccc2)CC1 | -2.17
CN(C(=O)c1ccccc1N(C)S(C)(=O)=O)c1ccc(C(C)(C)C)cc1 | 5.17
Cc1cnn(C2CCCN(C(=O)c3cc(-c4ccco4)[nH]n3)C2)c1 (centres undefined) | -9.48
CS(=O)(=O)c1ccc2c(c1)N(C(=O)Cc1cccc(F)c1)CCC2 | 14.9
CNS(=O)(=O)c1ccc(F)c(C(=O)NCc2ccnc(OC)c2)c1 | -9.8
CNC(=O)CCS(=O)(=O)Cc1nnnn1-c1ccccc1 | 15.3
CCOc1c(F)cccc1C(=O)N(CC)C(C)c1ccncc1 (centres undefined) | 11
O=C(Cn1cc(C2CC2)nn1)N(Cc1ccco1)Cc1cccs1 | -13.3
O=C(c1ccc(CN2CCCCC2)cc1)N1CCCC1c1cccs1 (centres undefined) | -7.15
COc1ccc(CN(C(=O)CCC(C)C)c2cnn(C)c2)c(OC)c1 | -1.35
Cc1cc(C)c(S(=O)(=O)Nc2c(C)noc2C)cc1C(=O)O | -8.18
CCCNC(=O)c1cc(Br)c2c(c1)OCCO2 | 9.65
CN(C)c1ncccc1CNC(=O)N(Cc1ccccc1F)C1CC1 | 2.6
CN(CCC(F)(F)F)C(=O)C1CSCN1C(=O)C(C)(C)C (centres undefined) | 9.07
Cc1noc(C(C)C)c1C(=O)NS(=O)(=O)c1cccnc1 | 0.345
CC(C)CN1CCC(NC(=O)c2ccc(F)cc2F)CC1 | -3.1
CN(C)CC1CN(c2ncnc3ccsc23)CCO1 (centres undefined) | 12
O=C(NCc1ccc(Cl)cc1Cl)NCC1(O)CCSC1 (centres undefined) | -9.12
CCN(CC1CCOC1)C(=O)c1cc(OC)c2c(c1)OCCO2 (centres undefined) | -7.35
COc1cc(C(=O)N(C)Cc2cc(C(=O)O)c(C)o2)cc(OC)c1OC | -1.76
CCN(C(=O)NCc1cccnc1N(C)C)C(C)c1cccnc1 (centres undefined) | -4.6

Structure (SMILES) | cytotoxicity at 10 µM [%]
CS(=O)(=O)CCN(CCc1cccc(F)c1)C1CC1 | 11.4
Cc1csc(NC(=O)C2CCN(Cc3cccc4c3OCCO4)CC2)n1 | -17.9
O=S(=O)(NCCSc1nncn1C1CC1)c1ccccc1 | -14.1
CCS(=O)(=O)NC(CCSC)C(=O)Nc1ccc(C)cc1C (centres undefined) | -8.9
CN(Cc1cccc(F)c1)C(=O)CS(=O)(=O)Cc1c(Cl)cccc1Cl | -2.81
CN1CCN(C(=O)CCc2cccnc2)c2ccc(F)cc21 | -2.23
COCCC1(CNC(=O)NC2CCCN(C)C2)CC1 (centres undefined) | -0.926
O=C(O)CC(NC(=O)c1cc(Br)c[nH]1)c1ccccc1 (centres undefined) | 1.22
N#Cc1cccc(CS(=O)(=O)NCC(O)Cc2ccccc2)c1 (centres undefined) | 2.99
CCOC(CC)C(=O)NCc1ccnc(Oc2ccc(F)cc2)c1 (centres undefined) | -1.43
CC(C)[C@H]1COC(=O)N1Cc1nncn1C(C)C | -9.17
COc1ccccc1OC1(C(=O)O)CCN(c2ncccc2F)CC1 | -12.9
Cc1ccc(C)c2c(O)cc(CNCC(=O)N3CCCC3)nc12 | -12.4
COCC(NC1CSCCSC1)c1ccnn1C (centres undefined) | 4.34
Nc1nc(NCCc2[nH]nc3c2CCCC3)cc(N2CCOCC2)n1 | 0.666
COc1ccc(OC)c(-c2nc(CN(C)Cc3noc(C)n3)c(C)o2)c1 | -3.7
COC(=O)CNC(=O)N1CCC2(CC1)CC(c1ccccc1)CN(C)C2 (centres undefined) | 0.761
CN(Cc1ccn[nH]1)C(=O)CCC(=O)NC1CCCC1 | 0.324
Cc1ccc(C(=O)N2CCC(C(F)(F)F)CC2)cc1N1CCNC1=O | 2.01
COC(=O)[C@@H]1C[C@H](NC(=O)c2cc(=O)[nH]c3ccc(C)cc23)CN1C | 6.46
CCN1CCC2(CCC1=O)CN(c1cnc3ccccc3n1)CCN2C (centres undefined) | 1.79
Oc1cc(CCC2CCCCN2)cc(-c2cccnc2)c1 (centres undefined) | 4.11

Structure (SMILES) | cytotoxicity at 10 µM [%]
Cc1ccc2nc(C)c(C)c(C(=O)NCCCn3cnnc3)c2c1 | -2.89
Cc1nc(-c2cc(F)c3c(c2)CC(CN)O3)c[nH]1 (centres undefined) | 9.15
COc1cccc(CC2(C(=O)O)CCN(c3ccc(Cl)cn3)CC2)c1 | -14
C=C(C)COc1ccccc1C(=O)NCCCc1nnn[nH]1 | -1.82
Cc1nonc1CN(C)Cc1nc(-c2ccccc2Cl)oc1C | -3.04
O=C1CCC2(CCN(Cc3ccc(F)cc3Cl)CC2)CN1CCO | 5.29
Cc1nc2cc(C(=O)N3C[C@@H](C(=O)O)[C@H](c4ccncc4)C3)ccc2[nH]1 | 0.682
Cc1ccc(C2(O)CCN(C(=O)Cn3cc(C)c(=O)[nH]c3=O)CC2)nc1 | -7.22
c1ccc(C(Cn2cccn2)Nc2cnccn2)cc1 (centres undefined) | 2.99
Cc1ccc(C(=O)Nc2cn[nH]c2)cc1 | -8.83
Cc1cc(C)n(CC2CCCN2C(=O)CCc2nccs2)n1 (centres undefined) | -7.07
Cc1cnn(CC2CCCN2Cc2nc(N)c3ccccc3n2)c1 (centres undefined) | -29.5
CS(=O)(=O)c1ccc(OCCCN2CCc3cncnc3C2)cc1 | -15.3
COc1ccc(C(O)CN2CC(n3nc(C)cc3C)C2)cc1 (centres undefined) | -15.3
CC(Cn1cccn1)NC(=O)NCc1cccnc1 (centres undefined) | -0.088
Cc1nc(CN2CCCC(N(C)CC(=O)Nc3cccnc3)C2)no1 (centres undefined) | -7.88
CC(C)(O)CN1CCN(C(=O)c2cccc3[nH]ncc23)CC1 | 3.28
CCn1cc(CN2CCCN(C(=O)CCc3ccncc3)CC2)cn1 | -11.1
CC(C(=O)Nc1ccc(N2CCCC2)nc1)n1ccnc1 (centres undefined) | -8.53
Cc1ccc(CNC(C)c2ccc3[nH]c(=O)[nH]c3c2)s1 (centres undefined) | -10.7
CC(C)n1ccnc1CN1CCCN(C(=O)c2nccnc2N)CC1 | -7.26
CC(NC(=O)NCCCc1n[nH]c(N)c1C#N)c1ccccc1 (centres undefined) | -7.21

Structure (SMILES) | cytotoxicity at 10 µM [%]
Cc1nn(C)cc1CCC(=O)N1CCCC(n2cncn2)C1 (centres undefined) | 1.9
Cc1nc(C)n(C2CCCN(C(=O)c3ccccc3C)C2)n1 (centres undefined) | 1.59
CC(=O)Nc1nc(C(=O)Nc2ccc(F)cc2)cs1 | 6.47
O=C(CN(C1=NCCCC1)c1ccccc1)c1ccc(OC(F)F)cc1 | 2.88
CNC(=O)[C@@H]1CCO[C@@H]2CCN(Cc3ccsc3)C[C@H]21 | -78.3
C[C@@H]1C(=O)NC[C@H]2CN(Cc3ccc4c(c3)OCO4)C[C@H]21 | 1.44
O=C(NCC1CC1)C1CN(c2ncccn2)Cc2ccnn2C1 (centres undefined) | 0.705
Cn1cc(CN2C[C@H]3CCC[C@@H](CNc4ncccn4)[C@H]3C2)cn1 | -2.57
CN(C)CCn1c2c(ccc1=O)CC(NCc1cnn(C)c1)CC2 (centres undefined) | -105
O=C1CC(c2ccccc2)C2(CCN(CC3CC3)CC2)N1 (centres undefined) | -6.47
Cc1cnc(N2CCc3cc(C(=O)O)c(N(C)C)nc3CC2)nc1 | -104
Cc1ccc(C(=O)N2C[C@@H]3OCCN(C)[C@@H]3C2)cn1 | -68.3
Cn1ccnc1CN1CCC(F)(F)C2(CCN(c3cccnc3)C2)C1 (centres undefined) | -98.8
CN(Cc1cccnc1)CC1CN(C(=O)C2CC2)Cc2nccn2C1 (centres undefined) | -79.8
Cc1ccc(N2CC[C@@H]3[C@@H]2CCN3C(=O)Cc2cccs2)nn1 | -99.8
Cc1ccc(N2CC[C@H]3O[C@H](C(=O)NCc4ccco4)CC[C@H]32)nn1 | -71.9
c1ccc(CN2CCC3(CC2)CC(Oc2cccnc2)C3)nc1 | -111
Cc1cccc(CN2C(=O)CC[C@@H]3[C@H]2CCN3Cc2cccnc2)n1 | -74.6
Cc1cccc(C(=O)N2C[C@@H]3C(CC(=O)Nc4cccnc4)[C@@H]3C2)n1 (some centres undefined) | -0.39
O=C(CCc1n[nH]c2c1CCCC2)N1C[C@H]2CC[C@@H](C1)N(CC1CC1)C2 | -3.73
COc1ccnc(N2C[C@H]3CC[C@@H](C2)N(CC2CC2)C3)n1 | -0.65
